# Assay results taken from the RNAGym collection of RNA variant scans (doi:10.1126/science.aae0568).
# Fewer inactive variants are shown than the library holds.
# B1: tRNA (parent)
# chain: GUUCCGUUGGCGUAAUGGUAACGCGUCUCCCUCCUAAGGAGAAGACUGCGGGUUCGAGUCCCGUACGGAACG
# Variants of: B1
# Experiment: yeast fitness relative to wild type (ratio to wild type); higher = fitter; tRNA-Arg(CCU), competitive growth, 37 C, YPD
# How it was run: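 Variants of the tRNA-Arg(CCU) gene, chemically synthesised with a 3% per-site mutation rate at 69 sites, were placed at the native genomic locus in Saccharomyces cerevisiae. The pooled strains were competed in YPD at 37°C for 24 hours in six parallel replicates. Gene amplicons from the start population and from each end population were read by 100-nucleotide paired-end sequencing. Darwinian fitness relative to wild type came from changes in genotype frequencies; genotypes needed ≥ 100 starting reads, and estimates < 0.5 were set to 0.5.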
row,Variant,yeast fitness
1,C11G A37C C46G G48A C49U,≤ 0.5
2,C11G A14G G18C A20U C33U C62U G63A,≤ 0.5
3,C11G C22G A37G C60A A70G,≤ 0.5
4,C11A G25C C46U G50A,≤ 0.5
5,C11G A20G C24U U28C,≤ 0.5
6,C11A U16C G18C A45C A57C G67A G68C,≤ 0.5
7,C11A U16C U32G C49G C55A,0.546
8,C11A U13A A14U G23C A69U,≤ 0.5
9,C11G A37G G51C A57G C66U,≤ 0.5
10,C11G C22A C31U A42G C66U,≤ 0.5
11,C11A U16C U32G U64G,≤ 0.5
12,C11G A36C G68A,0.506
13,C11G A20C C49G,≤ 0.5
14,C11A U32A C34A A65C,≤ 0.5
15,C11G A15G C22A A37U A65C C66G,≤ 0.5
16,C11A U13A A20U G63A A65U,≤ 0.5
17,C11G A43U U47A A65U G67C,≤ 0.5
18,C11G A20C C24G C66U,≤ 0.5
19,C11G A57G C61U,0.588
20,C11G A15G U26A U32A G38A A40C G58A,≤ 0.5
21,C11A U35G G67A,0.52

row,Variant,yeast fitness
1,C11G C22U A40G C55G C61G,≤ 0.5
2,C11A U19A C29A U32A U54C C55G C60G A65G,≤ 0.5
3,C11G C22U G63C,≤ 0.5
4,C11G A45U G50A G63A U64A,0.668
5,C11G A15G C33G A37G C60A,0.582
6,C11A U19A A42U A45C U47C C55U A69C,≤ 0.5
7,C11G C24U C30U U54A,≤ 0.5
8,C11G A14G G63A C66U,≤ 0.5
9,C11G A15C C24U A43U G68A,≤ 0.5
10,C11A U28G C34U,≤ 0.5
11,C11A U35A A37C A43G,0.511
12,C11G A21U A36U,≤ 0.5
13,C11G C22G C62U,≤ 0.5
14,C11G A57C C60U,≤ 0.5
15,C11G C24G C29U C62G C66A,≤ 0.5
16,C11G A14C G18C C29G C49U A65C,≤ 0.5
17,C11G A20C C24U A36C U47A G56C C60G,≤ 0.5
18,C11G A43G,0.641
19,C11G A43U,0.726
20,C11A G52A C62U,≤ 0.5
21,C11G C22U A70U,≤ 0.5

row,Variant,yeast fitness
1,C11G A20C C24G G63A C66U,≤ 0.5
2,C11G A21U C31G,≤ 0.5
3,C11G A15G C33G G52C A69C,≤ 0.5
4,C11G A40C C61U,≤ 0.5
5,C11G A21U C27A C61G,0.531
6,C11A U28G C33A A42C A65U,≤ 0.5
7,C11G A45G,0.636
8,C11G A15G A45C C46A A65C,≤ 0.5
9,C11A G25A G58C A65G,0.568
10,C11A U28C A69U,≤ 0.5
11,C11A G51C,0.585
12,C11G A20U G38C G50A,0.569
13,C11G C22U A40C C46U C60A,≤ 0.5
14,C11G A14C A57C C61A A69C,0.581
15,C11A U16G U53G,≤ 0.5
16,C11A U16C G18C A45C A57C C62U,≤ 0.5
17,C11G A15U C34A A42C G48A C55U,≤ 0.5
18,C11A U28G C33A A45G A65U,≤ 0.5
19,C11A U28G G44C,0.602
20,C11A U16A C30G G44C C61A,≤ 0.5
21,C11G C27U A37U G44A C62A,0.511

row,Variant,yeast fitness
1,C11A U35A G52A,≤ 0.5
2,C11G A36U A37U C55U,≤ 0.5
3,C11G A20U C22G A43C,≤ 0.5
4,C11A U16C U32G,0.523
5,C11G A14G C27A G38A A65C,≤ 0.5
6,C11A G51A A65U,≤ 0.5
7,C11G C24A A43C,≤ 0.5
8,C11G A14U A43U G52A G68C A69G,0.636
9,C11G A15G C22A U26A A40U C49U,≤ 0.5
10,C11G C24U A42U A43U,0.653
11,C11G A15G U26A U32A G38A A40C,0.546
12,C11G C27A G38A C55G,≤ 0.5
13,C11A G23C G52C,0.57
14,C11A G41A A45U G56C,≤ 0.5
15,C11G A21G G38C G41C C55A A65C,0.525
16,C11G C22U A40G C60G G63C,≤ 0.5
17,C11G C24U C34G,≤ 0.5
18,C11A U59C,0.527
19,C11G C24G C27G G48C,≤ 0.5
20,C11G A45G C49U C55A,≤ 0.5
21,C11G A20C C24U A36C C66U G67A,≤ 0.5
